Activity calls are given as the source filed them. The rule behind the calls is not given here.
Experiments:
[1] = Selectivity index, ratio of IC50 for rat L6 cells to IC50 for Trypanosoma brucei rhodesiense STIB900; format: functional
Summary of the method: (§1)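 Ratio of the IC₅₀ on L-6 rat skeletal myoblasts to the parasite IC₅₀. Cytotoxicity measured in RPMI 1640 with L-glutamine and 10% FBS, serial dilutions 90 to 0.123 µg/mL, duplicate. After 72 h, Alamar blue (resazurin) added for 2 h. Fluorescence read at ex 536 / em 588 nm.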

[2] = Selectivity index, ratio of IC50 for rat L6 cells to IC50 for Plasmodium falciparum K1; format: functional; summary of the method: as §1
[3] = Binding affinity for DNA assessed as thermal melting temperature
Summary of the method: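 Thermal melting of poly(dA)·poly(dT): DNA at 40 µM base with compound at 12 µM (ratio 0.3) in MES 0.01 M / EDTA 0.001 M buffer, pH 6.25. A260 followed from 20 to 95 °C at 0.5 °C/min. Value is ΔTm.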

[4] = system: Trypanosoma brucei rhodesiense; assay: Antitrypanosomal activity against Trypanosoma brucei rhodesiense STIB900 infected NMRI mouse assessed as survival of animals administered at 20 mg/kg, ip after 4 days; format: functional; conditions: route intraperitoneal
Summary of the method: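 Mice infected ip with 2 × 10⁴ bloodstream forms of T. b. rhodesiense STIB900. Groups of four treated ip on days 3–6, untreated control group. Parasitemia checked every second day to day 14, then twice weekly to day 60. Deaths recorded for mean survival time. Surviving aparasitemic mice at 60 days counted as cured.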

Ferriprotoporphyrin IX [5] = assay: Inhibition of ferriprotoporphyrin 9 biomineralization at 1 mg/ml; format: functional
Summary of the method: (§2)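 β-Hematin formation: hemin chloride (0.5 mg/mL in DMSO) with 0.5 M sodium acetate pH 4.4 and drug dilutions, 37 °C for 18–24 h. Pellet washed with DMSO, dissolved in 0.1 N NaOH, A405 read. Percent inhibition relative to solvent control. IC₅₀ derived, or percent inhibition at 1 mg/mL (highest concentration) given when no IC₅₀.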

[6] = system: Trypanosoma brucei rhodesiense; assay: Antitrypanosomal activity against Trypanosoma brucei rhodesiense STIB900; format: functional, organism-based
Summary of the method: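 Bloodstream forms (10⁴ per well) in MEM with 15% heat-inactivated horse serum, 25 mM HEPES, 2-mercaptoethanol, hypoxanthine. 3-fold serial dilutions from 90 to 0.123 µg/mL, in duplicate. Incubation 72 h at 37 °C, 5% CO₂. Resazurin then added for 2–4 h more. Fluorescence read at ex 536 / em 588 nm.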

L6 = assay: Cytotoxicity against rat L6 cells; format: cell-based
Plasmodium falciparum = assay: Antiplasmodial activity against Plasmodium falciparum K1 in [3H]hypoxanthine incorporation assay; format: functional, organism-based; conditions: K1, 72 h
Summary of the method: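 K1 erythrocytic stages in RPMI 1640 without hypoxanthine with AlbuMax, human A⁺ red cells at 2.5% hematocrit, 0.3% parasitemia. Compounds taken from 10 mg/mL DMSO stock, tested as serial doubling dilutions at 37 °C in 4% CO₂/3% O₂/93% N₂. After 48 h, ³H-hypoxanthine (0.5 µCi) added for 24 h more; incorporation by scintillation counting. IC₅₀ from sigmoidal curves.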

[7] = system: Plasmodium berghei (ANKA); assay: Antiplasmodial activity as survival against Plasmodium berghei ANKA infection in NMRI mice (Mus musculus) at 20 mg/kg intraperitoneal dose for 4 days
Ferriprotoporphyrin IX [8] = assay: Inhibition of ferriprotoporphyrin 9 biomineralization; format: functional; summary of the method: as §2
[9] = system: Plasmodium berghei (ANKA); assay: Antiplasmodial activity against parasitemia in Plasmodium berghei ANKA infected NMRI mice (Mus musculus) at 20 mg/kg intraperitoneal dose after 4 days
[10] = system: Trypanosoma brucei rhodesiense; assay: Antitrypanosomal activity against Trypanosoma brucei rhodesiense STIB900 infected NMRI mouse assessed as number of cured animals at 20 mg/kg, ip after 4 days; format: functional, organism-based; design: dose 20 mg/kg
Summary of the method: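 Mice infected ip with 2 × 10⁴ STIB900 bloodstream forms. Groups of four treated ip on days 3–6, with an untreated control group. Parasitemia checked every second day to day 14, then twice weekly to day 60. Mice surviving and aparasitemic at 60 days counted as cured.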

[11] = system: Plasmodium berghei (ANKA); assay: Antiplasmodial activity as survival against Plasmodium berghei ANKA infection in NMRI mice (Mus musculus) assessed at 5 mg/kg intraperitoneal dose for 4 days
[12] = system: Plasmodium berghei (ANKA); assay: Antiplasmodial activity as survival against Plasmodium berghei ANKA infection in NMRI mice (Mus musculus) at 10 mg/kg intraperitoneal dose for 4 days
[13] = system: Plasmodium berghei (ANKA); assay: Antiplasmodial activity against parasitemia in Plasmodium berghei ANKA infected NMRI mice (Mus musculus) at 10 mg/kg intraperitoneal dose after 4 days
[14] = system: Plasmodium berghei (ANKA); assay: Antiplasmodial activity against parasitemia in Plasmodium berghei ANKA infected NMRI mice (Mus musculus) at 5 mg/kg intraperitoneal dose after 4 days
Plasmodium berghei [15] = assay: Antiplasmodial activity as survival against Plasmodium berghei ANKA infection in NMRI mice (Mus musculus) at 30 mg/kg intraperitoneal dose for 4 days
Plasmodium berghei [16] = assay: Antiplasmodial activity against parasitemia in Plasmodium berghei ANKA infected NMRI mice (Mus musculus) at 30 mg/kg intraperitoneal dose after 4 days
Mus musculus = assay: Toxicity in Plasmodium berghei ANKA infected NMRI mice (Mus musculus) at 50 mg/kg, intraperitoneally for 4 days; format: organism-based; design: dose 50 mg/kg, route intraperitoneal; conditions: in vivo, ip, 96 h
Summary of the method: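 Toxicity recorded in the P. berghei ANKA model. Female NMRI mice (20–22 g), three per group, infected iv with 2 × 10⁷ parasitized erythrocytes. Compound in DMSO diluted 10-fold in water, dosed ip at 4, 24, 48 and 72 h post-infection. Survival followed up to 30 days after infection.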

Row | SMILES | Ratio IC50 [1] | Ratio IC50 [2] | ΔTm [3] [°C] | Survival [4] [days] | inhibition (Ferriprotoporphyrin IX [5]) [%] | IC50 [6] [nM] | IC50 (L6) [nM] | IC50 (Plasmodium falciparum) [nM] | Survival [7] [days] | IC50 (Ferriprotoporphyrin IX [8]) [nM] | Activity [9] [%] | Activity [10] | Survival [11] [days] | Survival [12] [days] | Activity [13] [%] | Activity [14] [%] | Survival (Plasmodium berghei [15]) [days] | Activity (Plasmodium berghei [16]) [%] | Activity (Mus musculus)
1 | Cl.c1cc(C2CCN(c3ccc(NC4=NCCN4)cc3)CC2)ccc1NC1=NCCN1 | 3474 | 12000 | 35 | >47.25 | 0 | 38 | 132000 | 11 | – | – | – | – | – | – | – | – | – | – | –
2 | c1cc(Nc2ccc(NC3=NCCN3)cc2)ccc1NC1=NCCN1 | 3072 | 24000 | 38.5 | – | – | 69 | 212000 | 8.8 | 7 | 429000 | 65.51 | – | – | – | – | – | – | – | –
3 | c1cc(NC2=NCCN2)ccc1Cc1ccc(NC2=NCCN2)cc1 | 71 | 4051 | 18.8 | – | – | 897 | 63600 | 15.7 | 6.7 | – | 8.9 | – | – | – | – | – | – | – | –
4 | Cl.O=C(Nc1ccc(NC2=NCCN2)cc1)Nc1ccc(NC2=NCCN2)cc1 | 852 | 3714 | 31 | >60 | – | 122 | 104000 | 28 | – | 393000 | – | Active | – | – | – | – | – | – | –
5 | CCN(CC)CCCC(C)Nc1ccnc2cc(Cl)ccc12 (centres undefined) [CHLOROQUINE] | – | – | – | – | – | – | – | – | – | 17900 | – | – | 9 | 20 | 99.6 | 99.6 | – | – | –
6 | c1cc(Oc2ccc(NC3=NCCN3)cc2)ccc1NC1=NCCN1 | 88 | 1079 | 27.1 | – | 0 | 467 | 41000 | 38 | – | – | – | – | – | – | – | – | 7 | 44.1 | –
7 | Cl.N=C(N)Nc1ccc(NC(=O)Nc2ccc(NC(=N)N)cc2)cc1 | >1256 | >2547 | 24.1 | – | 0 | 187 | > 235000 | 96 | – | – | – | – | – | – | – | – | – | – | Toxic
8 | N=C(N)Nc1ccc(N2CCN(c3ccc(NC(=N)N)cc3)CC2)cc1 | 172 | 3053 | 27.8 | – | 0 | 270 | 46400 | 15.2 | 7 | – | 42.48 | – | – | – | – | – | – | – | –
9 | c1cc(N2CCN(c3ccc(NC4=NCCN4)cc3)CC2)ccc1NC1=NCCN1 | 881 | 8455 | 38.8 | – | – | 118 | 104000 | 12.3 | 7 | 128000 | 0 | – | – | – | – | – | – | – | –
